14-3-3 Bad PPI: disrupts binding of bovine 14-3-3 zeta to phospho-Bad peptide. P63103. TR-FRET 14-3-3zeta/Dy647-pBad peptide displacement, 1 h. inhibition, % at 21.7 µM. actives 0.71% (n = 220,000). AID 781;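 active = inhibition above about 70%, limit read from the data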;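 note: 0% = full 14-3-3 plus peptide FRET controls and 100% = background without 14-3-3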
RBBP9 inhibitor: human RBBP9 hydrolase inhibition | O75884 | recombinant RBBP9, FP-Rh probe fluorescence polarization | inhibition, % at 7.94 µM | actives 0.2% (n = 220,000) | AID 1515;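 active = inhibition above the campaign mean of all tested compounds plus 3 SD, cut at about 14% in these data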;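 note: plate controls were DMSO wells with RBBP9 for no effect and wells lacking RBBP9 protein for full effect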
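Material: RBBP9 protein. Amount: RBBP9 at 2.5 µM in dispensed solution, before mixing. Schedule: 30 min then 45 min, 25 °C. Medium: Tris buffer pH 8.0, NaCl, Pluronic. Measured by: fluorescence polarization. Measure: percent inhibition from mP, scaled between DMSO and no-protein wells. Replication: one well per compound.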
Cl transport mod: KCC2 (human) Cl- transport modulation. KCC2 cells, thallium flux FluoZin-2 fluorescence. B-score of Tl+ flux slope (higher = more flux/activation; lower = inhibition) at 10 µM. actives 2.2% (n = 190,000);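 active = thallium flux slope and its plate-corrected score both differing from the plate sample mean at a set confidence after two filtering rounds, in either direction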;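 note: slope of fluorescence scaled to starting intensity during 10 to 20 s after thallium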
WT yeast gro inh: growth inhibition of WT yeast, mitochondrial fusion screen; mitochondrial fusion phenotypic screen, WT strain; inhibition, % at 10 µM; actives 2.1% (n = 190,000); in the data active = inhibition above about 58%; tested in S. cerevisiae
ROMK mod: modulates human ROMK potassium channel activity | P48048 | B-score at 10 µM | actives 2% (n = 130,000) | Tet-inducible ROMK, thallium flux fluorescence; actives lie on both sides | AID 1918;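 active = signal ratio slope over the read window, or its plate-corrected B-score, at least 3 SD from the plate mean, either direction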;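 note: B-score of the F/F0 ratio slope over 7 to 12 s after thallium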
p47phox inh: p47phox (human) inhibition | P14598 | p47phox/p22phox peptide binding, fluorescence polarization, 2 h | inhibition, % at 24.7 µM | actives 0.53% (n = 220,000) | AID 1274;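 active = inhibition above about 30%, limit read from the data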;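 note: 0% = p47phox with labelled peptide and 100% = labelled peptide alone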
Target sequence (P14598 whole entry, looked up): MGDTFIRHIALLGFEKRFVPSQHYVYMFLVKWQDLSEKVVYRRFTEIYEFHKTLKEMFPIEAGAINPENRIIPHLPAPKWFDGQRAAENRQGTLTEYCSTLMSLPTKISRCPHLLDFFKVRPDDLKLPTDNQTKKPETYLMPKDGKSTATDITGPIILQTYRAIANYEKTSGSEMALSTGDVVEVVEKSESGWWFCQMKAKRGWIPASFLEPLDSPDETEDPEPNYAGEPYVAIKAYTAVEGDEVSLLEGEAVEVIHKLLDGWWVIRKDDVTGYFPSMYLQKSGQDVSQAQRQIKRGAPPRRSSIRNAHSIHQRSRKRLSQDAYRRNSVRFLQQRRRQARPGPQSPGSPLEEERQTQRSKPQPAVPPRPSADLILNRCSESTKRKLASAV
ROMK retest: confirmation of human ROMK potassium channel modulators; shares compounds with ROMK mod; AID 1917; normalized thallium flux (F/F0 slope) at 10 µM; ROMK thallium flux, fluorescence ratio; stronger effect = lower value; actives 54% (n = 3,000);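 active = Flux at 10 µM at least 3 SD below or above vehicle control mean in one or both replicates; inconclusive = no clear call, values can overlap the other calls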
* hit, by the source's call; i = inactive; u = inconclusive; x = no result given. An excerpt weighted towards active compounds, which were near 5.8% of everything screened.

SMILES	14-3-3 Bad PPI	RBBP9 inhibitor	Cl transport mod	WT yeast gro inh	ROMK mod	p47phox inh	ROMK retest
Cc1ccc(C(=O)NC(=S)N2CCN(C)CC2)cc1	-6	5	1.8	-6	0.21	-14	x
O=C(CSC1=NCCS1)Nc1nc2ccccc2s1	1	-4	-1.1	8	-1.3	-11	x
Cc1ccc2cc(CN(CC3CCCO3)C(=S)NCc3ccco3)c(=O)[nH]c2c1C (stereo not drawn)	-7	2	-0.45	12	x	-7	0.071
Cc1ccccc1CSCCNC(=O)c1ccccc1	-4	-9	-1.8	7	0.16	-3	x
O=c1nc(/C=C/c2cc([N+](=O)[O-])ccc2Cl)cc(C(F)(F)F)[nH]1	-7	10	-1.6	-6	-6*	-9	0.04*
COc1cc(NCCCCCCCN)c2ncccc2c1	10	2	-0.13	31	-5.1*	34*	0.062*
CC1CCC(C(C)C)C(OC(=O)C[n+]2cc(-c3ccc(Cl)cc3)n3c2CCC3)C1 (stereo not drawn)	-3	-4	-0.79	x	-6.6*	-3	0.047*
Cc1ccccc1N/C(=C(/C(Cl)=C(Cl)Cl)[N+](=O)[O-])n1nnc2ccccc21	54	-3	0.59	3	0.054	2	x
CC(C(=O)N(C)Cc1ccccc1)N1CCN(C/C=C/c2ccccc2)CC1 (stereo not drawn)	57	5	-1.7	x	x	0	x
COc1ccc(OC)c(NC(=O)CSc2ncnc3c2cnn3-c2ccccc2Cl)c1	-2	-3	-1.4	17	-3.2*	-17	0.06*
CCN(CC(O)Cn1c2ccccc2c2ccccc21)S(=O)(=O)c1ccc(C)cc1 (stereo not drawn)	0	-6	x	34	-1.3	-8	x
Cc1cc(N2CCOCC2)n2nc(C)c(-c3ccccc3)c2n1	-9	-5	x	4	-0.33	1	x
CCC(=O)Nc1cccc(NC(=S)NC(=O)c2ccc(Cl)cc2Cl)c1	-12	-7	0.46	-13	x	-21	x
O=C(Nc1cccc(Cl)c1)N1CCN(C/C=C/c2ccccc2)CC1	12	-5	-1.4	7	-3.6*	-9	u
CC(=O)c1sc(NC(=O)c2c(F)cccc2F)nc1-c1ccccc1	-1	-4	-0.9	27	-12*	-15	0.078
O=C(N/N=C1\C(=O)c2cccc3cccc1c23)c1ccc(O)cc1	3	-6	1.7	10	1.4	-5	x
CC(C)Cc1nc(N2CCN(C(=O)c3ccco3)CC2)c(C#N)c2c1CCC2	6	-2	-2.7	-3	-2.9	-15	0.067*
CC1CCC2(CC1)NC(=O)N(CC(=O)N1CCN(S(=O)(=O)c3ccccc3)CC1)C2=O (stereo not drawn)	-8	1	-0.19	-16	-0.33	-5	x
O=C1NCCc2c1[nH]c1ccccc21	-5	-7	-0.37	-16	x	-7	x
Cc1ncc(CO)c(/C=N/NC(=O)c2cc3c(s2)CCCC3)c1O	-17	0	-0.31	-7	-1.3	-5	x
COC(CNC(=O)[C@H](CSCc1ccccc1)N1Cc2ccccc2C1=O)OC	-7	-2	-0.063	-6	x	8	x
NCCCC[C@@H]1NC(=O)[C@H](CCC(=O)O)NC(=O)c2cc([N+](=O)[O-])cc(I)c2SC[C@@H](C(=O)NCC(N)=O)NC1=O	48	-11	-0.33	-21	0.36	-1	x
C#CCOCCOCCOCCNc1nc(N2CCN(C(=O)[C@H](Cc3ccc(O)cc3)n3cc([C@@H](N)C(C)CC)nn3)CC2)nc(N2CCN(C(=O)[C@H](Cc3cc4ccccc4[nH]3)n3cc([C@@H](N)C(C)CC)nn3)CC2)n1 (stereo partly drawn)	41	1	-0.35	-25	x	x	x
Cc1cccc(COCC(Cc2ccccc2)N2CCN(C(=O)c3ccc(Cl)c(Cl)c3)CCC2=O)c1 (stereo not drawn)	2	-11	-0.45	40	-2.6*	-3	0.06*
Cc1ccc(C(=O)n2nc(-c3ccccc3)nc2NCc2ccco2)cc1	-1	-14	-0.044	9	x	-14	x
Cc1ccc(C)c(S(=O)(=O)N/N=C2/CCCc3ccccc32)c1	12	-7	-0.36	12	1.7	6	x
COc1ccccc1N1C(=O)C2C(C(=O)c3ccccc3)=NN(c3ccccc3)C2C1=O (stereo not drawn)	-4	-3	-1.7	x	x	-12	0.063*
O=C(NCCCN1CCCC1=O)c1cccs1	-4	-6	2.4	4	x	-10	0.075
CCN1/C(=C/c2ccc3cc(C)ccc3[n+]2CC)Sc2ccccc21	16	-3	i	67	x	-48	x

High-throughput results as filed in PubChem BioAssay.
